In the assay the target is Metabotropic glutamate receptor 5 (Homo sapiens, UniProt P41594). Description: Displacement of [3H]M-MPEP from mGluR5 (unknown origin) at 1 uM measured after 60 mins relative to control. In a few lines:
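Rat cerebrocortical membranes or membranes from A18 cells expressing human mGlu5a, incubated with [³H]M-MPEP and test compound at 1 µM in 50 mM Tris pH 7.6 with 2 mM MgCl₂ and 2 mM CaCl₂, 60 min at 25°C. Non-specific binding was taken with […]. Result is % displacement, run in duplicate or triplicate.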
In general terms: Displacement assays read how much labelled ligand stays bound in the presence of the test substance.

Chain of Metabotropic glutamate receptor 5 (P41594 21-1212 limits assumed): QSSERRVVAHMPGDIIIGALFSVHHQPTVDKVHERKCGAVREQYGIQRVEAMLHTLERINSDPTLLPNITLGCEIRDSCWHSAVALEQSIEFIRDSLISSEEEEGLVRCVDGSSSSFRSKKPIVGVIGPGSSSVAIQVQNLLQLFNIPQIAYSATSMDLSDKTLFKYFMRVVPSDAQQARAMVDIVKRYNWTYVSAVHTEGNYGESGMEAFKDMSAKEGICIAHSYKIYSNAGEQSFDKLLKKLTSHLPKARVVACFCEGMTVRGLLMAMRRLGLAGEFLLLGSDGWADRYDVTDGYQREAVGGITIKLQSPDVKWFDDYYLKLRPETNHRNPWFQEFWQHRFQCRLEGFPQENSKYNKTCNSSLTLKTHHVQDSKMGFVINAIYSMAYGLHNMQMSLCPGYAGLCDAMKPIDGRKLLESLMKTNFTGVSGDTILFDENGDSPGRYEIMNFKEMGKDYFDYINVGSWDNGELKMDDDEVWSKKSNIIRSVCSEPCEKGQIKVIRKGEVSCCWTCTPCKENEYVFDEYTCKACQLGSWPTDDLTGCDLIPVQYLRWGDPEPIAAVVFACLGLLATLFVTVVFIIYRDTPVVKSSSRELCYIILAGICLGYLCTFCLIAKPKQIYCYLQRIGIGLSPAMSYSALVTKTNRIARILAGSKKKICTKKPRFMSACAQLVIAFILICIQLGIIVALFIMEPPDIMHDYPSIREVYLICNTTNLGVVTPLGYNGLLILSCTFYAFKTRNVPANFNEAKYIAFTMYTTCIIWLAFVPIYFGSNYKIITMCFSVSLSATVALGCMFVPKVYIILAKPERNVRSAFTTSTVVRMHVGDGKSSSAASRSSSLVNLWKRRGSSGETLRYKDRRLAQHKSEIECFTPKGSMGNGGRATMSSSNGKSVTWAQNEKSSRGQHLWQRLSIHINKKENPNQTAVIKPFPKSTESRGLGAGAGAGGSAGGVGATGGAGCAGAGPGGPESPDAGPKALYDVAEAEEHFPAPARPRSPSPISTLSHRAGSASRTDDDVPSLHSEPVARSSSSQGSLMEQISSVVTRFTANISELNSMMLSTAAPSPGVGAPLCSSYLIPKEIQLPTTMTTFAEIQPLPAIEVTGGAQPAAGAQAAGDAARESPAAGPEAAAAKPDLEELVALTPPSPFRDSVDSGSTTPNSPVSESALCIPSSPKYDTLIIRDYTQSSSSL

For `COc1ccc2ncc(S(=O)(=O)c3ccc(OC)c(Cl)c3)c(N3CCC(C)CC3)c2c1`, the inhibition amounted to 21%.

Take `Cc1cc(C)cc(S(=O)(=O)c2cnc3cc(Cl)ccc3c2N2CCOCC2)c1`: the inhibition amounted to 24%.

Turning to `COc1ccc(S(=O)(=O)c2cnc3ccc(F)cc3c2N2CCOCC2)cc1`, the inhibition was found to be 18%.

Regarding `COc1ccc2ncc(S(=O)(=O)c3cc(C)cc(C)c3)c(N3CCC(C)CC3)c2c1`, the inhibition was found to be 79%.

`COc1ccc(S(=O)(=O)c2cnc3ccc(Cl)cc3c2N2CCOCC2)cc1OC`: the inhibition was -2%.

As for `COc1cccc(S(=O)(=O)c2cnc3ccc(F)cc3c2N2CCOCC2)c1`, the inhibition was determined as 41%.

In the case of `O=S(=O)(c1ccc(F)c(Cl)c1)c1cnc2cc(Cl)ccc2c1N1CCOCC1`, the inhibition came out at 83%.

Turning to `Cc1ccc(S(=O)(=O)c2cnc3ccc(F)cc3c2N2CCC(C)CC2)cc1`, the inhibition came out at 91%.

Regarding `COc1ccc2ncc(S(=O)(=O)c3ccc(Cl)c(Cl)c3)c(N3CCOCC3)c2c1`, the inhibition turned out to be 29%.

As for `Cc1ccc2ncc(S(=O)(=O)c3ccc(C#N)cc3)c(N3CCC(C)CC3)c2c1`, the inhibition turned out to be 55%.

For the compound `O=S(=O)(c1ccc(F)cc1)c1cnc2cc(Cl)ccc2c1N1CCC(CO)CC1`, the inhibition amounted to 75%.

For the compound `Cc1ccc2ncc(S(=O)(=O)c3ccc(F)cc3)c(N3CCOCC3)c2c1`, the inhibition was 18%.

For the compound `Cc1ccc(S(=O)(=O)c2cnc3cc(Cl)ccc3c2N2CCOCC2)cc1`, the inhibition is 12%.

Take `Cc1ccc2ncc(S(=O)(=O)c3ccc(C#N)cc3)c(N3CCOCC3)c2c1`: the inhibition is 48%.

On to `CC1CCN(c2c(S(=O)(=O)c3cc(Cl)cc(Cl)c3)cnc3cc(F)ccc23)CC1`, for which the inhibition was found to be 87%.

Regarding `Cc1ccc2ncc(S(=O)(=O)c3ccc(Cl)c(Cl)c3)c(N3CCOCC3)c2c1`, the inhibition is 76%.

Take `CC1CCN(c2c(S(=O)(=O)c3ccc(C#N)cc3)cnc3cc(Cl)ccc23)CC1`: the inhibition turned out to be 70%.

For `CC1CCN(c2c(S(=O)(=O)c3ccccc3)cnc3cc(Cl)ccc23)CC1`, the inhibition came to 93%.

As for `COc1ccc2ncc(S(=O)(=O)c3ccc(F)cc3)c(N3CCC(C)CC3)c2c1`, the inhibition is 27%.

As to `Cc1ccc(S(=O)(=O)c2cnc3ccc(Cl)cc3c2N2CCC(C)CC2)cc1Cl`, the inhibition is 81%.

As for `COc1cccc(S(=O)(=O)c2cnc3ccc(OC)cc3c2N2CCC(C)CC2)c1`, the inhibition is 0%.

For the compound `Cc1cc(C)cc(S(=O)(=O)c2cnc3ccc(Cl)cc3c2N2CCOCC2)c1`, the inhibition was 14%.

Consider `COc1ccc2ncc(S(=O)(=O)c3cc(Cl)cc(Cl)c3)c(N3CCC(C)CC3)c2c1`, for which the inhibition was found to be 87%.

Take `CC1CCN(c2c(S(=O)(=O)c3cccc(Cl)c3)cnc3ccc(Cl)cc23)CC1`: the inhibition is 92%.

For the compound `O=S(=O)(c1ccccc1)c1cnc2ccccc2c1Nc1ccccc1`, the inhibition came to 3.6%.

For the compound `Cc1ccc(S(=O)(=O)c2cnc3cc(Cl)ccc3c2N2CCOCC2)cc1C`, the inhibition came to 87%.

For the compound `COc1ccc(S(=O)(=O)c2cnc3ccc(F)cc3c2N2CCOCC2)cc1OC`, the inhibition was -5%.

`COCC1CCN(c2c(S(=O)(=O)c3ccc(F)cc3)cnc3cc(F)ccc23)CC1`: the inhibition is 76.1%.

Turning to `O=S(=O)(c1ccc(Cl)c(Cl)c1)c1cnc2ccc(Cl)cc2c1N1CCOCC1`, the inhibition is 63%.

As for `Cc1ccc(S(=O)(=O)c2cnc3cc(F)ccc3c2N2CCOCC2)cc1F`, the inhibition came to 51%.

On to `COc1ccc2ncc(S(=O)(=O)c3ccc(C)c(F)c3)c(N3CCOCC3)c2c1`, for which the inhibition worked out at 4%.

With `COc1ccc2ncc(S(=O)(=O)c3cccc(C#N)c3)c(N3CCOCC3)c2c1`, the inhibition came to 20%.

`N#Cc1ccc(S(=O)(=O)c2cnc3cc(F)ccc3c2N2CCOCC2)cc1`: the inhibition was determined as 4%.

Take `O=S(=O)(c1cccc(F)c1)c1cnc2cc(F)ccc2c1N1CCOCC1`: the inhibition lay in the range of 4 to 4.1%.

For `CC1CCN(c2c(S(=O)(=O)c3ccc(F)cc3)cnc3cc(F)ccc23)CC1`, the inhibition was in the range of 74.5 to 75%.

Regarding `O=S(=O)(c1cc(Cl)cc(Cl)c1)c1cnc2cc(Cl)ccc2c1N1CCOCC1`, the inhibition is 85%.

Take `O=S(=O)(c1cccc(F)c1)c1cnc2cc(Cl)ccc2c1N1CCC(CO)CC1`: the inhibition amounted to 71%.

For the compound `NC(=O)C1CCN(c2c(S(=O)(=O)c3ccccc3)cnc3ccccc23)CC1`, the inhibition came out at 24.8%.

As for `O=S(=O)(c1ccc(Cl)cc1)c1cnc2cc(F)ccc2c1N1CCOCC1`, the inhibition stood at 50%.

As to `Cc1ccc(S(=O)(=O)c2cnc3ccc(Cl)cc3c2N2CCOCC2)cc1F`, the inhibition amounted to 23%.

In the case of `CC1CCN(c2c(S(=O)(=O)c3cc(Cl)cc(Cl)c3)cnc3cc(Cl)ccc23)CC1`, the inhibition was found to be 93%.

As for `N#Cc1cccc(S(=O)(=O)c2cnc3ccc(F)cc3c2N2CCOCC2)c1`, the inhibition was determined as 25%.

With `COc1ccc(S(=O)(=O)c2cnc3cc(F)ccc3c2N2CCOCC2)cc1OC`, the inhibition is 5%.

With `O=S(=O)(c1cc(Cl)cc(Cl)c1)c1cnc2c(F)cccc2c1N1CCOCC1`, the inhibition turned out to be 77%.

Consider `COc1cccc(S(=O)(=O)c2cnc3cc(F)ccc3c2N2CCOCC2)c1`, for which the inhibition stood at 72%.

As for `CC1CCN(c2c(S(=O)(=O)c3ccc(C#N)cc3)cnc3c(F)cccc23)CC1`, the inhibition amounted to 86%.

With `CN1CCN(c2c(S(=O)(=O)c3ccccc3)cnc3ccccc23)CC1`, the inhibition came to 7.7%.

On to `O=S(=O)(c1cc(Cl)cc(Cl)c1)c1cnc2ccc(F)cc2c1N1CCOCC1`, for which the inhibition stood at 17%.

`Cc1ccc2ncc(S(=O)(=O)c3ccc(C)c(Cl)c3)c(N3CCC(C)CC3)c2c1`: the inhibition is 91%.

`O=S(=O)(c1ccccc1)c1cnc2cc(Cl)ccc2c1N1CCOCC1`: the inhibition stood at 5%.

Consider `CC1CCN(c2c(S(=O)(=O)c3ccc(Cl)cc3)cnc3ccc(F)cc23)CC1`, for which the inhibition turned out to be 80%.

For `CC1CCN(c2c(S(=O)(=O)c3cc(Cl)cc(Cl)c3)cnc3ccc(F)cc23)CC1`, the inhibition is 69%.

As for `COc1ccc2ncc(S(=O)(=O)c3cccc(F)c3)c(N3CCOCC3)c2c1`, the inhibition was -3%.

Consider `Cc1ccc2ncc(S(=O)(=O)c3ccc(C)c(F)c3)c(N3CCC(C)CC3)c2c1`, for which the inhibition is 91%.

For the compound `O=S(=O)(c1ccccc1)c1cnc2c(F)cccc2c1N1CCOCC1`, the inhibition was 4%.

Take `Cc1ccc(S(=O)(=O)c2cnc3ccc(Cl)cc3c2N2CCC(C)CC2)cc1C`: the inhibition was determined as 84%.

With `CC1CCN(c2c(S(=O)(=O)c3ccccc3)cnc3cc(F)ccc23)CC1`, the inhibition was determined as 87%.

Take `CC1CCN(c2c(S(=O)(=O)c3ccc(Cl)c(Cl)c3)cnc3cc(F)ccc23)CC1`: the inhibition is 94%.

`CC1CCN(c2c(S(=O)(=O)c3ccc(C#N)cc3)cnc3ccc(F)cc23)CC1`: the inhibition amounted to 75%.

Turning to `COc1ccc2ncc(S(=O)(=O)c3cccc(F)c3)c(N3CCC(C)CC3)c2c1`, the inhibition was determined as 68%.

Consider `COc1ccc(S(=O)(=O)c2cnc3cc(F)ccc3c2N2CCC(C)CC2)cc1`, for which the inhibition was determined as 90%.

Consider `Cc1ccc2ncc(S(=O)(=O)c3cc(F)cc(F)c3)c(N3CCC(C)CC3)c2c1`, for which the inhibition was found to be 72%.

Take `O=S(=O)(c1cccc(F)c1)c1cnc2ccc(F)cc2c1N1CCOCC1`: the inhibition is 0%.

Take `O=S(=O)(c1ccc(F)c(F)c1)c1cnc2cc(F)ccc2c1N1CCOCC1`: the inhibition came to 56%.

`Cc1cc(C)cc(S(=O)(=O)c2cnc3ccc(C)cc3c2N2CCC(C)CC2)c1`: the inhibition came out at 80%.

Turning to `O=S(=O)(c1cccc(F)c1)c1cnc2c(F)cccc2c1N1CCOCC1`, the inhibition turned out to be 23%.

With `CC1CCN(c2c(S(=O)(=O)c3cc(Cl)cc(Cl)c3)cnc3ccc(Cl)cc23)CC1`, the inhibition was determined as 88%.

Regarding `CC1CCN(c2c(S(=O)(=O)c3ccc(F)c(Cl)c3)cnc3ccc(F)cc23)CC1`, the inhibition worked out at 95%.

Consider `COc1ccc(S(=O)(=O)c2cnc3ccc(Cl)cc3c2N2CCC(C)CC2)cc1Cl`, for which the inhibition stood at 46%.

With `Cc1ccc(S(=O)(=O)c2cnc3ccc(Cl)cc3c2N2CCOCC2)cc1`, the inhibition came out at 84%.

As to `O=S(=O)(c1ccc(Cl)cc1)c1cnc2c(F)cccc2c1N1CCOCC1`, the inhibition is 52%.

With `COc1cccc(S(=O)(=O)c2cnc3ccc(C)cc3c2N2CCC(C)CC2)c1`, the inhibition came out at 96%.

For `Cc1ccc2ncc(S(=O)(=O)c3ccc(F)c(Cl)c3)c(N3CCC(C)CC3)c2c1`, the inhibition came to 93%.

Turning to `COc1ccc(S(=O)(=O)c2cnc3c(F)cccc3c2N2CCC(C)CC2)cc1`, the inhibition was found to be 67%.

For the compound `O=S(=O)(c1cc(Cl)cc(Cl)c1)c1cnc2cc(F)ccc2c1N1CCOCC1`, the inhibition worked out at 74%.

As for `COc1cccc(S(=O)(=O)c2cnc3ccc(C)cc3c2N2CCOCC2)c1`, the inhibition was 65%.

On to `Cc1ccc(S(=O)(=O)c2cnc3c(F)cccc3c2N2CCC(C)CC2)cc1`, for which the inhibition was found to be 93%.

For `COc1ccc2ncc(S(=O)(=O)c3ccc(Cl)c(Cl)c3)c(N3CCC(C)CC3)c2c1`, the inhibition is 87%.

Consider `O=S(=O)(c1ccc(F)cc1)c1cnc2c(F)cccc2c1N1CCOCC1`, for which the inhibition is 34%.

`COc1ccc2ncc(S(=O)(=O)c3ccccc3)c(N3CCOCC3)c2c1`: the inhibition stood at 65%.

With `CC1CCN(c2c(S(=O)(=O)c3ccc(C#N)cc3)cnc3cc(F)ccc23)CC1`, the inhibition turned out to be 83%.

`COc1ccc2ncc(S(=O)(=O)c3ccc(C)c(F)c3)c(N3CCC(C)CC3)c2c1`: the inhibition turned out to be 73%.

For `CC1CCN(c2c(S(=O)(=O)c3cc(F)cc(F)c3)cnc3cc(F)ccc23)CC1`, the inhibition fell in the range of 77 to 77.2%.

On to `COc1ccc2ncc(S(=O)(=O)c3ccc(F)cc3)c(N3CCOCC3)c2c1`, for which the inhibition stood at 7%.

On to `CC1CCN(c2c(S(=O)(=O)c3cccc(Cl)c3)cnc3ccc(F)cc23)CC1`, for which the inhibition was determined as 92%.

Consider `COc1ccc(S(=O)(=O)c2cnc3ccc(F)cc3c2N2CCC(C)CC2)cc1`, for which the inhibition was found to be 85%.

Take `Cc1ccc(S(=O)(=O)c2cnc3cc(Cl)ccc3c2N2CCOCC2)cc1Cl`: the inhibition amounted to 87%.

As a reminder, the inhibition is the drop in the measured response relative to a control, in per cent.

The values are drawn from ChEMBL document CHEMBL4052615, “Discovery of 4-amino-3-arylsulfoquinolines, a novel non-acetylenic chemotype of metabotropic glutamate 5 (mGlu5) receptor negative allosteric modulators” (Eur J Med Chem, 2017).
